Measurements taken from ChEMBL document CHEMBL4831490, “Silyl resveratrol derivatives as potential therapeutic agents for neurodegenerative and neurological diseases” (Eur J Med Chem, 2021).
Values after ≈ are worked out from the molar mass of the structure shown. Active and inactive are the calls of the source. The calls are words filed in the database; no cut-off is given here.

Experiments:
[1] = Toxicity in 3hpf zebrafish AB embryo assessed as LOAEL measured 96 hpf; parameters: species or system Danio rerio; conditions: in vivo, 96 h
How it was run: (§1)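 Zebrafish AB embryos collected at 3 hpf, 20 per well, in E3 medium with graded compound concentrations. Incubated 28.5 °C for 93 h further (to 96 hpf), mortality scored. NOEC/LOEC defined by mortality above 20%. Controls: 0.1% DMSO, three replicates; DEAB at 5 concentrations.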

[2] = Toxicity in 3hpf zebrafish AB embryo assessed as NOAEL measured 96 hpf; parameters: species or system Danio rerio; conditions: in vivo, 96 h; how it was run: as §1
[3] = Toxicity in 3hpf zebrafish AB embryo assessed as median lethal dose measured 96 hpf; parameters: species or system Danio rerio; conditions: in vivo
How it was run: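 AB zebrafish embryos collected 3 hpf, 20 per well in E3 medium with graded compound concentrations, kept at 28.5 °C to 96 hpf. LC50 was fitted as a sigmoid to mortality. NOEC/LOEC used >20% mortality as the effect. Negative control was 0.1% DMSO in triplicate; DEAB (0.1 µM–1 mM) served as positive control.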

[4] = system: SH-SY5Y; experiment: Neuroprotective activity against H2O2-induced oxidative stress in human SH-SY5Y cells assessed as increase in cell viability at 10 uM pretreated with H2O2 for 10 mins followed by compound treatment and measured after 24 hrs by MTT assay; type: functional, cell-based
[5] = system: SH-SY5Y; experiment: Cytotoxicity against human SH-SY5Y cells assessed as reduction in cell viability at 10 uM measured after 24 hrs by MTT assay relative to control; type: cell-based
How it was run: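 SH-SY5Y cells grown in DMEM-F12 with 10% iFBS on collagen-pretreated plates; 2 × 10⁴ cells per well, left 24 h before compound in DMSO (final 1% DMSO) at 1, 10 and 100 µM. Viability by MTT 24 h after addition; mean and SD of at least eight readings from various experiments.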

[6] = species: Danio rerio; experiment: Neuroprotective activity against PTZ-induced neuronal damage in 5 dpf zebrafish AB larvae assessed as effect on AChE activity at 10 uM pretreated for 1 hr followed by removal of medium and subsequent addition of fresh medium containing PTZ and compounds measured after 6 hrs by Ellman's method; type: functional, organism-based; conditions: time 7.0 hrs
How it was run: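 Zebrafish AB larvae at 120 hpf, five per well, ten replicates, two independent experiments. Pretreated 1 h at 26 °C with compound (10 µM) in water with 0.1% DMSO, then after a media change kept 6 h at 26 °C with compound plus 5 mM PTZ. Physostigmine (20 µM) was the control inhibitor. Homogenate supernatant assayed by Ellman method; activity normalized to BCA protein, as % of control.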

[7] = system: RAW264.7; experiment: Antiinflammatory activity in mouse RAW 264.7 cells assessed as inhibition of LPS-induced nitric oxide production at 10 uM measured after 24 hrs by Griess reagent assay; type: functional, cell-based
How it was run: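 NO in 24 h culture supernatants of LPS-stimulated RAW 264.7 cells (compound 10 µM, LPS final 100 ng/mL) estimated indirectly as nitrite concentration.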

[8] = system: RAW264.7; experiment: Antiinflammatory activity in mouse RAW 264.7 cells assessed as decrease in LPS-induced TNF-alpha production at 10 uM measured after 24 hrs by ELISA; type: functional, cell-based
How it was run: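 RAW 264.7 macrophages, 5 × 10⁵ per well, given compound at 10 µM then stimulated with LPS (final 100 ng/mL). TNF-α in supernatants after 24 h measured by ELISA with capture/biotinylated detection antibody pairs.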

[9] = system: Mus musculus; experiment: Neuroprotective activity in C57BL/6 mouse model of 3-NP-induced intoxication assessed as reduction in truncal dystonia at 20 mg/kg, ip measured after 5 days relative to control; type: functional; parameters: scale not given: the % may be the effect or the level left; conditions: time 5 day, in the assay text read “overall motor score” for “truncal dystonia”
How it was run: (§2)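 C57BL/6 mice, 12 weeks old, n = 7 per group. 3-NP given i.p. twice daily, 10 h apart: 4 × 20, 4 × 40, 2 × 60 mg/kg (cumulative 360 mg/kg over 5 days). Compound 20 mg/kg i.p. in 13% hydroxypropyl-β-cyclodextrin with 2% Tween-80, given just before each morning 3-NP dose. Weight and motor scoring done before injections, last one 3 h after final 3-NP dose. Rotarod latency to fall read after the 360 mg/kg cumulative dose.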

[10] = system: Mus musculus; experiment: Neuroprotective activity in C57BL/6 mouse model of 3-NP-induced intoxication assessed as effect on body weight at 20 mg/kg, ip measured after 5 days (91.4 %); type: functional; conditions: time 5 day; how it was run: as §2
[11] = Hydrolytic stability of the compound in mouse serum assessed as parent compound remaining measured after 24 hrs; type: ADME, cell-free; conditions: read-out: Stability
How it was run: (§3)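 Hydrolytic stability measured in mouse serum at 1 h and 24 h.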

[12] = system: Mus musculus; experiment: Immunosuppressive activity in MOG (35 to 55 residues)/pertussis toxin-induced experimental autoimmune encephalomyelitis C57BL/6 mouse model assessed as reduction in clinical scores at 20 mg/kg, ip starting from 20 days post disease progression and administered for 2 weeks; type: functional, organism-based
[13] = Hydrolytic stability of the compound in mouse serum assessed as parent compound remaining measured after 1 hr; type: ADME, cell-free; conditions: read-out: Stability; how it was run: as §3
[14] = Stability of the compound in PBS buffer assessed as parent compound remaining measured after 72 hrs; type: physicochemical; conditions: read-out: Stability
How it was run: (§4)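 Compound incubated 72 h in PBS 1x (pH 7.4) or in SH-SY5Y culture medium; percentage of compound remaining determined.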

[15] = Stability of the compound in human SH-SY5Y cells assessed as parent compound remaining measured after 72 hrs; type: ADME; conditions: read-out: Stability; how it was run: as §4
[16] = system: Mus musculus; experiment: Neuroprotective activity in C57BL/6 mouse model of 3-NP-induced intoxication assessed as reduction in IL6 production at 20 mg/kg, ip by sandwich ELISA
[17] = system: Mus musculus; experiment: Neuroprotective activity in C57BL/6 mouse model of 3-NP-induced intoxication assessed as improvement in latency to fall at 20 mg/kg, ip by rotarod test relative to control; type: functional; how it was run: as §2
[18] = system: Mus musculus; experiment: Antioxidant activity in C57BL/6 mouse model of 3-NP-induced oxidative stress assessed as increase in SOD2 mRNA expression at 20 mg/kg, ip by qRT-PCR method; type: functional, organism-based; how it was run: as §2
[19] = system: RAW264.7; experiment: Antiinflammatory activity in mouse RAW 264.7 cells assessed as decrease in LPS-induced IL-6 production at 10 uM measured after 24 hrs by ELISA; type: functional, cell-based
How it was run: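 RAW 264.7 macrophages, 5 × 10⁵ per well, compound added then stimulated with LPS (final 100 ng/mL) or left unstimulated; IL-6 in supernatant measured after 24 h by sandwich ELISA with capture/biotinylated detection antibodies.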

[20] = system: SH-SY5Y; experiment: Neuroprotective activity against H2O2-induced oxidative stress in human SH-SY5Y cells assessed as increase in cell viability at 100 uM pretreated with H2O2 for 10 mins followed by compound treatment and measured after 24 hrs by MTT assay relative to control; type: functional
[21] = Aqueous solubility of the compound; type: physicochemical

Row | SMILES | LOAEL [1] | NOAEL [2] | LC50 at 96 h [3] | Activity [4] | Activity [8] | other results
1 | CCCC(=O)Oc1ccc(/C=C/c2cc(O[Si](CC)(CC)CC)cc(O[Si](CC)(CC)CC)c2)cc1 | 1000 µM | 100 µM | 407 µM |  |  | 
2 | CCNC(=O)Oc1ccc(/C=C/c2cc(O[Si](C(C)C)(C(C)C)C(C)C)cc(O[Si](C(C)C)(C(C)C)C(C)C)c2)cc1 | 1000 µM | 1000 µM |  |  |  | 
3 | CCCCCCCC(=O)OC[C@H]1O[C@@H](Oc2cc(/C=C/c3ccc(O[Si](C(C)C)(C(C)C)C(C)C)cc3)cc(O[Si](C(C)C)(C(C)C)C(C)C)c2)[C@H](O)[C@@H](O)[C@@H]1O | 1000 µM | 100 µM | 407 µM |  |  | 
4 | CC(C)[Si](Oc1cc(O)cc(/C=C/c2ccc(O)cc2)c1)(C(C)C)C(C)C |  |  |  | Active |  | Activity [5]: > 50%
5 | CC[Si](CC)(CC)Oc1cc(/C=C/c2ccc(O)cc2)cc(O[Si](CC)(CC)CC)c1 | 1000 µM | 100 µM | 475 µM |  | Active | Activity [6]: Active; inhibition [7]: Active
6 | CCCCCCCC(=O)OC[C@@H]1O[C@H](Oc2ccc(/C=C/c3cc(O[Si](C(C)C)(C(C)C)C(C)C)cc(O[Si](C(C)C)(C(C)C)C(C)C)c3)cc2)[C@@H](O)[C@H](O)[C@H]1O | 1000 µM | 100 µM | 407 µM |  |  | Activity [9]: 26.5%; Activity [6]: Active; Activity [10]: 94.8%; remaining at 24 h [11]: 15%; Activity [12]: Active; remaining at 1 h [13]: 75%; remaining at 72 h [14]: > 80%; remaining at 72 h [15]: > 80%; Activity [16]: Active; Activity [17]: 10%; Activity [18]: Active
7 | CC(C)(C)[Si](C)(C)Oc1cc(O)cc(/C=C/c2ccc(O)cc2)c1 |  |  |  | Active |  | Activity [5]: > 50%
8 | CCCCCCCC(=O)OC[C@H]1O[C@@H](Oc2cc(O)cc(/C=C/c3ccc(O)cc3)c2)[C@H](O)[C@@H](O)[C@@H]1O | 10 µM | 1 µM |  |  | Active | 
9 | CC(C)[Si](Oc1cc(/C=C/c2ccc(O)cc2)cc(O[Si](C(C)C)(C(C)C)C(C)C)c1)(C(C)C)C(C)C |  |  |  | Active |  | Activity [6]: Active; Activity [19]: Active; remaining at 72 h [14]: > 80%; Activity [20]: 100%; remaining at 72 h [15]: > 80%
10 | CC(C)[Si](Oc1ccc(/C=C/c2cc(O)cc(O[Si](C(C)C)(C(C)C)C(C)C)c2)cc1)(C(C)C)C(C)C | 1000 µM | > 1000 µM | > 1000 µM | Active | Active | Activity [19]: Active
11 | CC[Si](CC)(CC)Oc1ccc(/C=C/c2cc(O)cc(O)c2)cc1 |  |  |  |  | Active | 
12 | CC(C)[Si](Oc1ccc(/C=C/c2cc(O[C@@H]3O[C@H](CO)[C@@H](O)[C@H](O)[C@H]3O)cc(O[Si](C(C)C)(C(C)C)C(C)C)c2)cc1)(C(C)C)C(C)C | 1000 µM | 1000 µM | > 1000 µM |  |  | remaining at 72 h [14]: > 80%; remaining at 72 h [15]: > 80%
13 | CC[Si](CC)(CC)Oc1ccc(/C=C/c2cc(O)cc(O[Si](CC)(CC)CC)c2)cc1 | 1000 µM | 100 µM | 380 µM | Active | Active | Activity [6]: Active
14 | CC(C)(C)[Si](C)(C)Oc1cc(/C=C/c2ccc(O)cc2)cc(O[Si](C)(C)C(C)(C)C)c1 |  |  |  | Active | Active | 
15 | Oc1ccc(/C=C/c2cc(O)cc(O)c2)cc1 [RESVERATROL] | > 1000 µM | 1000 µM | > 1000 µM |  |  | Activity [6]: Active; solubility [21]: 50 µg/mL (≈ 219 µM)
16 | CC[Si](CC)(CC)Oc1cc(O)cc(/C=C/c2ccc(O)cc2)c1 |  |  |  |  | Active | 
17 | CC(C)[Si](Oc1cc(/C=C/c2ccc(O[C@H]3O[C@@H](CO)[C@H](O)[C@@H](O)[C@@H]3O)cc2)cc(O[Si](C(C)C)(C(C)C)C(C)C)c1)(C(C)C)C(C)C | 1000 µM | 1000 µM | > 1000 µM |  |  | 
18 | CC(C)[Si](Oc1ccc(/C=C/c2cc(O)cc(O)c2)cc1)(C(C)C)C(C)C |  |  |  | Active |  | Activity [5]: > 50%
19 | CC(C)(C)[Si](C)(C)Oc1ccc(/C=C/c2cc(O)cc(O[Si](C)(C)C(C)(C)C)c2)cc1 |  |  |  | Active | Active | 
